High-throughput results deposited in PubChem by several laboratories.
Compounds with a hit are over-represented: about 3.8% of the library has one in this group of screens.
Measles CPE: protection of cells from measles virus; Measles virus-infected cells, CPE protection, absorbance; protection (pct of control), % at 4 µM; 1.5% of 140,000 active; AID 841; in the data active = protection mostly above about 24%, no sharp cut-off; inactive = mostly below about 26%
BB579 growth dn: chemicals that inhibit yeast BB579 growth in restrictive medium (lifespan-shortening candidates). S. cerevisiae BB579 growth, OD615, 48 h. inhibition, % at 10 µM. 0.51% of 140,000 active. AID 804;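 active = inhibition above a set limit, 3 SD over the mean compound inhibition, cut at about 44% in these data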
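test system = yeast BB579 (DeaD) | buffer or medium = restrictive CSMM-D medium | doses = single compound dose of 10 µM, 0.25% DMSO final | times = 4 h preincubation and 48 h exposure at 30 °C | technique = culture absorbance at 615 nm | benchmarks = amphotericin B 10 µg/mL, positive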
RAM inhibit: blocks the yeast RAM network; S. cerevisiae dse1pr::URA3 reporter, 5-FOA growth OD615, 2 d; analog-sensitive cbk1-as2 kinase mutant strain; 1.8% of 190,000 active; inhibition, % at 50 µM;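 active = inhibition above a set limit, 3 SD over mean compound inhibition, cut at about 8.4% in these data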;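 also: 0% = DMSO-only wells with no growth and 100% = 10 µM 1-NA-PP1 full growth; inhibition rescues growth on 5-FOA so higher OD means more RAM inhibition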
Yeast life ext: extends the lifespan of yeast; S. cerevisiae growth with nicotinamide, OD615; deaD strain in restrictive glucose medium; inhibition of the nicotinamide effect, % at 10 µM; 0.68% of 130,000 active;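 active = inhibition above a set limit, placed 3 SD over the median of all compounds, cut at about 26% in these data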;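 also: 0% = nicotinamide-treated wells and 100% = cells grown without nicotinamide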
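Test system – modified budding yeast, DeaD strain · Compound – single dose 10 µM compound, 0.25% DMSO · Times – culture preincubation 4 h, compound exposure 48 h, both 30 °C · Detection – optical density (absorbance) at 615 nm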
* hit, by the source's call; · = not tested or not shown.

SMILES	Measles CPE	BB579 growth dn	RAM inhibit	Yeast life ext
CCOC(=O)C1[C@H]2C(=O)N(CCCOC)C[C@]23C=C[C@H]1O3 (stereo partly drawn)	18	-27	1	3
O=C(Nc1ccc(N2CCN(C(=O)c3ccccc3F)CC2)cc1)c1ncn[nH]1	·	·	1	·
CC(/C=C1\N=C(SCc2ccccc2)SC1=O)=C\c1ccccc1	4	-17	9.9*	1
COCCOCCOCCC(=O)NC1CC2CCC1(C)C2(C)C (stereo not drawn)	51*	-27	2	-8
O=C(/C=C/c1cnc2ccccc2n1)NC12CC3CC(CC(C3)C1)C2	22	3	2	-7
CS(=O)(=O)NCC(c1ccco1)N1CCN(c2ccc(F)cc2)CC1 (stereo not drawn)	63*	-8	0	8
COC(=O)C1=C(C(=O)OC)SC(=C2C(=S)C(C)(C)N(C(=O)C3CC3)c3ccccc32)S1	6	-51	6	1
Cc1ccccc1-c1nnn(CC(=O)Nc2ccc3c(c2)OCO3)n1	·	·	4	·
COc1cc(NC(=O)c2cccs2)c(OC)cc1NC(=O)CCC(=O)Nc1ccc2ncccc2c1	·	·	0	·
O=C(C/C=N/OCc1ccc(Cl)cc1)c1cnc(-c2ccccc2)s1	13	-38	11*	-18
CCCn1c(=O)c(C(=O)OCC)c(O)c2cc(Br)ccc21	·	·	9.8*	·
CC1=NN(Cc2ccccc2)C(=O)C1C(c1ccccc1)C(C#N)C#N (stereo not drawn)	26	-26	2	38*
Cc1nc(NC(=O)C(C)Oc2cccc(Cl)c2)sc1C(=O)N(C)C (stereo not drawn)	8	-25	2	-2
CCOC(=O)c1sc(NC(=O)c2cccs2)cc1C	4	-29	5	-20
N#C/C(=C\c1ccc(Sc2ccccc2)o1)c1nc2ccccc2[nH]1	5	-69	7	2
Cc1cccc(NC(=O)C2C3C=CC(C4CC34)C2C(=O)O)c1 (stereo not drawn)	49*	-17	-1	·
CC(CCCC(C)(C)O)NC(=O)c1ccc(OC2CCN(C(=O)C3CC3)CC2)cc1 (stereo not drawn)	·	·	-1	·
O=C(CCS(=O)(=O)c1cccs1)N1CCN(c2ccc(F)cc2)CC1	5	-13	1	-6
C=CCO/N=C/C1C(=O)CC(C)(C)CC1=O	11	-12	3	39*
Cc1cc(C)n(-c2cccc(CN(C)Cc3nc(-c4cnccn4)no3)c2)n1	·	·	0	·
CC(NC(=O)CCCCCCN1C(=O)c2ccccc2C1=O)c1ccc2c(c1)CCCC2 (stereo not drawn)	8	-47	11*	7
COc1ccc(S(=O)(=O)n2ccc(-c3cnc(-c4ccccc4)s3)n2)cc1	5	-40	9.3*	-9
COc1ccc(-n2cc3c(-c4cccc(Br)c4)nnc(C)c3n2)cc1	24	-17	11*	-3
COc1cc(C(c2sc3nc(C)nn3c2O)N2CCOCC2)cc(OC)c1OC (stereo not drawn)	12	-18	1	-5
CC(C)CCN1C(=O)c2ccc(C(=O)Nc3c[nH]c(=O)[nH]c3=O)cc2C1=O	·	·	4	·
SMILES	Measles CPE	BB579 growth dn	RAM inhibit	Yeast life ext
Cc1cc(C)c(NC(=O)c2cc3c(nc4sccn43)s2)c(C)c1	28*	-26	0	-8
NC(=O)N1c2ccccc2C=Cc2ccccc21	2	-28	1	1
O=C(CSc1ccc2ccccc2c1)NC1CCCc2ccccc21 (stereo not drawn)	7	-40	5	4
Cc1ccc(C(=O)NC(=S)Nc2cccc(NC(=O)c3ccccc3Cl)c2)cc1[N+](=O)[O-]	19	-44	3	-5
CCCC(=O)Nc1c(C(=O)OCC)[nH]c2ccccc12	39*	-20	0	-10
Cc1cc(NS(=O)(=O)c2ccc(NS(=O)(=O)c3ccc(CC(C)C)cc3)cc2)nc(C)n1	·	·	0	·
CC(CCc1ccccc1)NCC(O)COc1ccccc1 (stereo not drawn)	·	·	2	·
Cc1cc(C)c(S(=O)(=O)NNC(=O)C2CCN(Cc3ccccc3)CC2)c(C)c1	7	-12	0	-8
COCCNC(=O)CN(C(=O)CCC(=O)Nc1ccccn1)c1ccccc1F	·	·	2	·
CCCCc1ccc(NC(=S)N2CCC(O)CC2)cc1	·	·	1	·
CCCCCC1CC1C(=O)N/N=C/c1ccc(N(C)C)cc1 (stereo not drawn)	7	-36	1	42*
CN1CCN(C(=O)CSc2ccc(C(F)(F)F)cc2[N+](=O)[O-])CC1	4	-17	0	30*
Cc1ccc(NC(=O)c2ccc(Cn3cc([N+](=O)[O-])cn3)cc2)c(C)c1	10	-28	1	-4
CCc1cc(C(=O)OC)c(NC(=O)CCCC(=O)O)s1	14	-27	1	-8
COc1ccc(CN2CCCC(C(=O)c3cccc(OC(C)C)c3)C2)cc1Cn1cccn1 (stereo not drawn)	·	·	-2	·
CC(C)Oc1ccc(/C(O)=C2/C(=O)C(=O)N(CCN(C)C)C2c2cccs2)cc1 (stereo not drawn)	3	-10	-2	1
c1ccc(-n2c(-c3ccco3)nnc2-c2ccco2)cc1	0	47*	0	-9
O=[N+]([O-])c1cccc(-c2nc(NCc3ccccc3)c3ccccc3n2)c1	5	-23	8.7*	3
CCOc1ccccc1OCCCOc1ccc(C)cc1Br	33*	7	2	-13
O=c1c2ccccc2n(Cc2cccc(F)c2)c(=O)n1C1CCCC1	15	-45	9.3*	7
COc1ccc(NC(=S)NNC(=O)c2cccs2)cc1	17*	-29	1	0
CCOC(=O)CCN(Cc1sccc1C)S(=O)(=O)c1ccc(F)cc1	12	1	1	1
Cc1noc(NS(=O)(=O)c2ccc(N/C=C\C(=O)c3ccncc3)cc2)c1C	1	-29	4	24
CC(=O)C1=C(C)N(Cc2ccccc2)C(=O)N[C@H]1c1cccc(C(F)(F)F)c1	12	-23	-1	3
O=S(=O)(Nc1c(S(=O)(=O)c2ccccc2)c2nc3ccccc3nc2n1C1CCCCC1)c1ccccc1	6	-9	1	27*
SMILES	Measles CPE	BB579 growth dn	RAM inhibit	Yeast life ext
CN1CCOC(=O)/C1=N/Nc1cc(Cl)ccc1Cl	·	·	4	·
Cc1ccccc1C(=O)Nc1ccc(-c2nc3ccc(C(=O)c4ccccc4)cc3[nH]2)cc1	6	-32	5	-11
CCCNC(=O)Nc1ccc2c(c1)N(C)C(=O)c1ccccc1S2	60*	-59	5	-12
O=C(OCC(=O)N1CCN(C(=O)c2ccco2)CC1)c1cc(-c2ccc(Cl)c(Cl)c2Cl)nc2ccccc12	17	-52	9.5*	-6
N#CCCn1cc(C(=O)N2CCCCC2)c(-c2cccc([N+](=O)[O-])c2)n1	·	·	-1	·
CCc1cc2c(cc(C(=O)O)n2C)s1	3	58*	-1	-6
CCCn1nc2cc(C(=O)NCc3ccc(C)cc3)ccc2c1OCC	84*	-33	2	-13
Nc1ccc(C(=O)OCC(=O)N2c3ccccc3Sc3ccccc32)cc1[N+](=O)[O-]	33*	-48	1	5
CCCCOC(=O)Nc1ccc(S(=O)(=O)Nn2cnnc2)cc1	18*	-34	-1	-11
CN(C)S(=O)(=O)c1cccc(NC(=O)CSc2nc3c(cc2C#N)C(=O)CC(C)(C)C3)c1	16	-26	6	-3
O=C(CN1CCN(c2ccccc2)CC1)N1N=CCC1c1ccccc1 (stereo not drawn)	3	-14	2	12
